Published values from different studies.
Lines come from different studies, so protocols differ.
Target: Mitogen-activated protein kinase kinase kinase 9 (MAP3K9, Homo sapiens, UniProt P80192)
Observed: enzyme activity
Mode: inhibitor

Structure (SMILES)	method	tested at	remaining activity [%]
Cc1sc(C(=O)NC2COC2)cc1-n1cc(NC(=O)Nc2c(F)cccc2Cl)cn1	–	10 µM	87.5
CCCOc1ccc(OC)c(F)c1C(=O)c1ccc(C(=O)N[C@@H]2CNC[C@H]2NC(=O)c2ccc3[nH]ncc3c2)cc1	–	10 µM	32
Oc1cccc(-c2nc(N3CCOCC3)c3oc4ncccc4c3n2)c1	–	10 µM	65
CC(C)(C)c1nc2c(s1)c1nc(N)ncc1c1ccc(NS(=O)(=O)c3c(F)cccc3F)c(F)c12	radiometric	1 µM	66
FC(F)c1nc2ccccc2n1-c1nc(N2CCOCC2)nc(N2CCOCC2)n1	–	10 µM	86
O=C(NCCCNc1ccnc(Nc2cccc(NC(=O)N3CCCC3)c2)n1)C1CCC1	radiometric	1 µM	79
COc1cc(Cl)c(C(=O)N[C@@H](CN[C@H]2CC[C@@H](N)CC2)Cc2ccc(C#N)cc2)cc1-c1ccc(CN[C@H](C)c2ccc(C)cc2)o1	–	1 µM	97
Cc1nn(CC(F)(F)F)cc1Nc1ncc(Br)c(NCCc2cnc[nH]2)n1	radiometric	1 µM	30
CC(C)(C)c1nc(-c2cccc(NS(=O)(=O)c3c(F)cccc3F)c2F)c(-c2ccnc(N)n2)s1	radiometric	1 µM	70
COc1cc(Nc2cnc(C#N)c(O[C@H](C)CN(C)C)n2)ncc1-c1cnn(C)c1	radiometric	10 µM	48
Cc1nn(CC(F)(F)F)cc1Nc1ncc(C2CC2)c(NCc2ccc(S(N)(=O)=O)cc2)n1	radiometric	1 µM	90
CC(C)(O)[C@H]1CC[C@H](Nc2ccc3ncc(-c4cccc(C(F)(F)F)c4)n3n2)CC1	–	1 µM	77
CN1CCc2cc(Nc3ncc(C4CC4)c(NCCCNC(=O)C4CCC4)n3)ccc2C1	radiometric	1 µM	14
Cc1cnc(NC2CCOCC2)nc1-n1cnc(C(=O)NC(CN)c2cc(F)cc(Cl)c2)c1 (stereo not shown)	radiometric	1 µM	94
O=C(Nc1cnn(-c2csc(C(=O)NC3COC3)c2)c1)Nc1c(F)cccc1Cl	–	5 µM	88.5
Cc1nn(CC(F)(F)F)cc1Nc1nccc(NCc2ccc(S(N)(=O)=O)cc2)n1	radiometric	1 µM	97
Cc1ccc(C(=O)Nc2ccc(CN3CCN(C)CC3)c(C(F)(F)F)c2)cc1C#Cc1cnc2cccnn12	–	23.5 nM	96
NS(=O)(=O)c1ccc(CNc2ccnc(Nc3cccc(CN4CCOCC4)c3)n2)cc1	radiometric	1 µM	81
CCN(CC)c1ccc(C2=NNC(=O)CC2C)cc1[N+](=O)[O-] (stereo not shown)	–	10 µM	100
